Measurements pooled from the literature.
CSF1R Y969C: Macrophage colony-stimulating factor 1 receptor (CSF1R, Homo sapiens, UniProt P07333, Y969C)
CSF1R: Macrophage colony-stimulating factor 1 receptor (CSF1R, Homo sapiens, UniProt P07333)
CSF1R autoinhibited: Macrophage colony-stimulating factor 1 receptor, autoinhibited (CSF1R, Homo sapiens, UniProt P07333)

| Compound | target | assay | conditions | endpoint | result |
| --- | --- | --- | --- | --- | --- |
| CCCOc1ccc(OC)c(F)c1C(=O)c1ccc(C(=O)N[C@@H]2CNC[C@H]2NC(=O)c2ccc3[nH]ncc3c2)cc1 | CSF1R Y969C | enzyme activity, inhibitor | 10 µM | remaining activity | 57% |
| O=C(CSc1nc2nccnc2c(=O)n1CCc1ccccc1)Nc1nccs1 | CSF1R | enzyme activity, inhibitor | 10 µM | inhibition | 13% |
| CCCS(=O)(=O)Nc1ccc(F)c(C(=O)c2c[nH]c3ncc(-c4ccc(Cl)cc4)cc23)c1F | CSF1R | enzyme activity, inhibitor | 1 µM | inhibition | < 20% |
| COc1ccnn2ncc(-c3ccnc(N(C)C)n3)c12 | CSF1R autoinhibited | binding | 1 µM | remaining binding | 91% |
| CCN(CC)c1ccc(C2=NNC(=O)CC2C)cc1[N+](=O)[O-] (stereo not shown) | CSF1R | enzyme activity, inhibitor | 10 µM | remaining activity | 114% |
| Nc1ncnc2occ(-c3ccc(NC(=O)Nc4cc(C(F)(F)F)ccc4F)cc3)c12 | CSF1R autoinhibited | cell-free assay | 20 µM | remaining signal | 0.95% |
| CCN(CC)CCNC(=O)c1c(C)[nH]c(/C=C2\C(=O)Nc3ccc(F)cc32)c1C | CSF1R | cell-free assay | 0.3 µM | inhibition | 98% |
| O=S(=O)(c1cccc2cnccc12)N1CCCNCC1 | CSF1R | cell-free assay | 0.5 µM | remaining signal | 97.9% |
| CCCCN(CCCC)C(=O)CN1C[C@@H](c2cc(OC)c3c(c2)OCO3)[C@H](C(=O)O)[C@H]1CC(C)(C)CCC | CSF1R autoinhibited | cell-free assay, competition with immobilised ligand | 1 µM | remaining binding | 100% |
| Cc1ccc(NC(=O)c2ccc(CN3CCN(C)CC3)cc2)cc1Nc1nccc(-c2cncc(-c3oncc3C)c2)n1 | CSF1R | enzyme activity, inhibitor | 0.5 µM | remaining activity | ≤ 50% |
| CS(=O)(=O)N1CCCC(NC(=O)[C@H](CCC2CCCCC2)NC(=O)c2ccc(CNC(=O)c3cnc4ccccn34)cc2)C1 (stereo partly shown) | CSF1R autoinhibited | cell-free assay, competition with immobilised ligand | 0.1 µM | remaining binding | 100% |
| N[C@@H]1CCN(c2nccc(-c3cnn4ncccc34)n2)C1 | CSF1R | binding | 1 µM | remaining binding | 100% |
| Cc1cc(NC(=O)c2cccc3cc(-c4cccc5[nH]nc(N)c45)ccc23)ccc1F | CSF1R | enzyme activity, inhibitor | 0.1 µM | activity vs control | 7% |
| C=CC(=O)Nc1cc(Nc2nccc(Nc3cc(Cl)c(F)cc3C(C)(C)O)n2)c(OC)cc1N1CC[C@@H](N(C)C)C1 | CSF1R | enzyme activity, inhibitor | 1 µM | inhibition | 13% |
| Cc1sc(C(=O)NC2COC2)cc1-n1cc(NC(=O)Nc2c(F)cccc2Cl)cn1 | CSF1R | enzyme activity, inhibitor | 10 µM | remaining activity | 103% |
| COc1cc2ncnc(Nc3ccc(Oc4ccccc4)cc3C)c2cc1OC | CSF1R | enzyme activity, inhibitor | 1 µM | inhibition | 24% |
| CC(=O)C1=C(C)N(c2cccc(C(F)(F)F)c2)C(=O)N[C@@H]1c1ccc(C#N)nc1 | CSF1R | cell-free assay, competition with immobilised ligand | 1 µM | remaining binding | 99.4% |

| Compound | target | assay | conditions | endpoint | result |
| --- | --- | --- | --- | --- | --- |
| CNC(=O)c1cc2c(Oc3ccc(NC(=O)C4(C(=O)Nc5ccc(F)cc5)CC4)cc3)ccnc2cc1OC | CSF1R Y969C | enzyme activity, inhibitor, radiometric | 1 µM | inhibition | 77% |
| CN(C)c1nccc(-c2cnn3ncccc23)n1 | CSF1R autoinhibited | binding | 1 µM | remaining binding | 100% |
| O=C1NC(=O)c2cc(Nc3ccc(F)cc3)c(Nc3ccc(F)cc3)cc21 | CSF1R | cell-free assay | 0.5 µM | remaining signal | 104% |
| COc1cc(-c2cn(C3CCc4c(F)cccc4N(CC(F)(F)F)C3=O)nn2)ccc1-n1cnc(C)c1 (stereo not shown) | CSF1R autoinhibited | cell-free assay, competition with immobilised ligand | 1 µM | remaining binding | 100% |
| CN(C)c1nccc(-c2cnc3ncccn23)n1 | CSF1R autoinhibited | binding | 1 µM | remaining binding | 65% |
| COc1cc2ncnc(Nc3ccc(F)c(Cl)c3)c2cc1OCCCN1CCOCC1 | CSF1R | cell-free assay | 0.5 µM | remaining signal | 110% |
| C[C@@H]1CN(c2cc(-c3nn(C)c4ccc(OC5(C)CC5)cc34)ncn2)C[C@H](C)O1 | CSF1R autoinhibited | cell-free assay, competition with immobilised ligand | 1 µM | remaining binding | 55% |
| CC(C)(C)c1nc(-c2cccc(NS(=O)(=O)c3c(F)cccc3F)c2F)c(-c2ccnc(N)n2)s1 | CSF1R | enzyme activity, inhibitor, radiometric | 1 µM | remaining activity | 109% |
| O=C(N1CCS(=O)(=O)CC1)N1C[C@H](c2ccc(OC(F)(F)F)cc2)C[C@H](c2nc(C3CC3)no2)C1 | CSF1R | cell-free assay, competition with immobilised ligand | 1 µM | remaining binding | 100% |
| C[C@@H]1CCN(c2nccc(-c3cnn4ncccc34)n2)C1 | CSF1R | binding | 1 µM | remaining binding | 100% |
| Cc1cnc(NC2CCOCC2)nc1-n1cnc(C(=O)NC(CN)c2cc(F)cc(Cl)c2)c1 (stereo not shown) | CSF1R | enzyme activity, inhibitor, radiometric | 1 µM | remaining activity | 103% |
| Oc1cccc(-c2nc(N3CCOCC3)c3oc4ncccc4c3n2)c1 | CSF1R | cell-free assay | 0.5 µM | remaining signal | 108% |
| FC(F)(F)c1ccc2c(c1)nc(-c1cccnc1)n2C1CC1 | CSF1R autoinhibited | cell-free assay, competition with immobilised ligand | 1 µM | remaining binding | 89% |
| c1ccc(-c2n[nH]c3c2oc2ccccc23)cc1 | CSF1R | cell-free assay | 0.5 µM | remaining signal | 78.1% |
| Cc1ccc(NC(=O)c2ccc(C)c(C(F)(F)F)c2)cc1C#Cc1nn(C2CCC(O)CC2)c2ncnc(N)c12 (stereo not shown) | CSF1R | cell-free assay | 10 µM | remaining signal | 4% |
| CN(C(=O)c1ccccc1)c1cc(N(C)c2ccc3c(c2)CCc2ccc(C(=O)NCCN4CCOCC4)cc2C3=O)ccc1F | CSF1R | cell-free assay, competition with immobilised ligand | 1 µM | remaining binding | 98% |
| CN(C)C1CCN(CC#Cc2nn(C3CCCC3)c3nc(NCc4ccccc4)ncc23)C1 (stereo not shown) | CSF1R | enzyme activity, inhibitor, FRET | 10 µM | inhibition | 107% |
